Published values pooled from the literature.
Lines come from different studies, so protocols differ.
Target: TRAF2 and NCK-interacting protein kinase (TNIK, Homo sapiens, UniProt Q9UKE5)

CCN1CCC2(CC1)NC(=O)c1c(c3ccc(Cl)c(Cl)c3n1C)C2C#N (racemic)  ΔTm (thermal stability, DSF; 10 µM): 0 °C
CS(=O)(=O)c1cc(C2(NC(=O)c3cncc4c3cnn4-c3ccc(F)cc3)CC2)ccn1  remaining binding (cell-free assay, competition with immobilised ligand; 1 µM): 95%
CC1(C)NC(=O)c2[nH]c3c(Cl)c(Cl)ccc3c2C1C#N (centres unmarked)  ΔTm (thermal stability, DSF; 10 µM): 0 °C
O=C(N[C@H]1CCCCC/C=C\C2C[C@@]2(C(=O)O)NC(=O)[C@@H]2C[C@@H](Oc3ccncc3)CN2C1=O)OC1CCCC1 (some centres unmarked)  remaining binding (binding, competition with immobilised ligand; 1 µM): 78%
Cn1c2c(c3ccccc31)C(C#N)C(C)(C)NC2=O (centres unmarked)  ΔTm (thermal stability, DSF; 10 µM): -0.1 °C
O=C(Nc1cnn(-c2csc(C(=O)NC3COC3)c2)c1)Nc1ccccc1Cl  remaining activity (enzyme activity, inhibitor; 5 µM): 53.2%
CCC1(CC)NC(=O)c2c(c3ccc(Cl)c(Cl)c3n2C)C1C#N (centres unmarked)  ΔTm (thermal stability, DSF; 10 µM): 0.3 °C
c1ccc(CNc2nc(N3CCOc4ccccc43)nc3c2CCCC3)cc1  inhibition (target engagement in cells, inhibitor, chemoproteomics; 20 mM): -8%
CN1CC(Oc2cnc(C#N)cc2-c2ccn3nc(NC(=O)C4CC4)cc3c2)C1  inhibition (enzyme activity, inhibitor; 1 µM): 29%
Cn1cnc(Br)c1C1=CN(c2ncnc3[nH]cnc23)CCS1  inhibition (enzyme activity, inhibitor, radiometric; 2 µM): 88.7%
Nc1ncnc2occ(-c3ccc(NC(=O)Nc4cc(C(F)(F)F)ccc4F)cc3)c12  remaining signal (cell-free assay, inhibitor; 20 µM): 6.9%
CCCCN(CCCC)C(=O)CN1C[C@@H](c2cc(OC)c3c(c2)OCO3)[C@H](C(=O)O)[C@H]1CC(C)(C)CCC  remaining binding (cell-free assay, competition with immobilised ligand; 1 µM): 86%
Cn1c2c(c3ccc(Cl)c(Cl)c31)C(C#N)C(C)(C)NC2=O (centres unmarked)  ΔTm (thermal stability, DSF; 10 µM): -0.4 °C
CO[C@@H](C)c1c(Nc2ccc([C@@H](N(C)C(=O)C3CCS(=O)(=O)CC3)C(F)(F)F)cc2)cnc2cc(Cl)nn12  remaining binding (cell-free assay, competition with immobilised ligand; 1 µM): 100%
COc1cccc2c(NCc3ccccc3)nc(-n3c(N)nc4ccccc43)nc12  inhibition (target engagement in cells, inhibitor, chemoproteomics; 20 mM): 3.5%
Cn1c2c(Cl)c(Cl)ccc2c2cc(N)[nH]c(=O)c21  ΔTm (thermal stability, DSF; 10 µM): 0.1 °C
Cn1nc(C(=O)NCc2ccc(C(=O)O)cc2)cc1-c1ccc2[nH]ccc2c1  remaining binding (cell-free assay, competition with immobilised ligand; 0.1 µM): 97%
O=C(Nc1cnn(-c2csc(C(=O)NC3COC3)c2)c1)Nc1c(F)cccc1Cl  remaining activity (enzyme activity, inhibitor; 5 µM): 84.3%
CCC(=O)N[C@H]1CC[C@@H](C(=O)N(C)c2ccc(-c3nc4ccccc4o3)cc2)C1  remaining binding (cell-free assay, competition with immobilised ligand; 1 µM): 100%
CS(=O)(=O)Nc1cccc(-c2csc(NC(=O)CSc3nc4nccnc4c(=O)n3CCc3ccccc3)n2)c1  inhibition (enzyme activity, inhibitor; 10 µM): -2%
